Most compounds without a hit are left out; they make up all but 2.2% or so of the library.
bCat nuc transl: modulators of beta-catenin nuclear translocation, primary screen, imaging, HeLa cells, immunofluorescence, high-content; nuclear translocation activity, % at 5 µM; 190,000 tested, 0.3% active;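 active = nuclear translocation activity above 50% at 5 µM, with a well cell count of 50 or more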;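 note: per-cell ratio of nuclear to cytoplasmic median beta-catenin stain intensity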
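Test system: human HeLa cells, native beta-catenin. Compound dosing: 5 µM primary single dose, 0.1% DMSO, 0.02–20 µM confirmation series. Incubation: compound exposure 24 h at 37°C. Detection: beta-catenin immunostaining with DAPI counterstain, 20x imaging, 6 fields/well. Read-out basis: Nuclear/cytoplasmic beta-catenin signal ratio, % activation.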
APP transl inh: inhibitors of APP translation via 5'UTR reporter, primary screen, APP 5'UTR luciferase, SH-SY5Y cells; SH-SY5Y APP 5'UTR-luciferase reporter, luminescence; inhibition, % at 2 µM; 190,000 tested, 0.82% active; AID 1285, 2008;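 active = inhibition above a set limit, derived from the sample mean plus 3 SD, cut at about 45% in these data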
IEC-6 tox: cytotoxicity in IEC-6 intestinal epithelial cells, primary screen, cytotoxicity control for KLF5 inhibitor project, cell-based, luminescence | IEC-6 cytotoxicity, luminescence viability | inhibition, % at 5 µM | 290,000 tested, 0.78% active; in the data active = inhibition above about 22%
Ba/F3 V617F tox: reduced viability of JAK2V617F-dependent Ba/F3 cells, primary screen, JAK2V617F inhibitor project, cell-based, Ba/F3 EpoR-JAK2V617F, luminescence. 220,000 tested, 1.1% active. ATP luminescence. inhibition, % at 5.6 µM;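 active = inhibition above the campaign mean plus 3 SD over all tested compounds, cut at about 24% in these data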;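 note: cytokine-independent growth of Ba/F3 cells driven by EpoR plus mutant JAK2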
MT stabilize HCS: microtubule stabilizers in HeLa cells, primary screen, imaging, high-content imaging | % tubulin-high responders, % at 10 µM | 200,000 tested, 0.83% active | HeLa tubulin immunostaining HCS, 24 h; share of cells brighter than vehicle mean+2SD;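 active = plate Z-score above 3 for both tubulin-high and condensed-nucleus cell shares, with cell loss under 80%, at 10 µM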;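 note: anti alpha tubulin signal scored within the nucleus-defined area of each cell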
BaF3 tox: parental Ba/F3 cell viability inhibition, counter-screen for JAK2V617F inhibitor project, murine pro-B, CellTiter-Glo luminescence. AID 1486, 2009. 220,000 tested, 1.1% active. inhibition, % at 5.6 µM. CellTiter-Glo ATP luminescence;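 active = inhibition above a per-campaign cutoff, the mean inhibition of all tested compounds plus 3 SD, cut at about 27% in these data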
BaF3 parental 2: parental Ba/F3 cell viability inhibition, counter-screen for JAK2V617F inhibitor project, murine pro-B, CellTiter-Glo luminescence | shares compounds with Ba/F3 V617F tox | cells kept alive by added IL-3 | inhibition, % at 5.6 µM | 580 tested, 31% active | AID 1520, 2009;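 active = cell growth inhibition above the hit limit set in the earlier mutant JAK2 cell screen, cut at about 27% in these data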
JAK2V617F conf: viability loss in Ba/F3 EpoR-JAK2V617F cells, confirmation, JAK2V617F inhibitor project, cell-based, luminescence, triplicate; shares compounds with Ba/F3 V617F tox; inhibition, % at 5.6 µM; CellTiter-Glo luminescence; 580 tested, 66% active;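 active = mean inhibition above the hit cutoff derived in the earlier primary screen, cut at about 25% in these data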;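 note: higher means lower luminescence from reduced cell ATP and viability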
Of the large screens only hits and unclear results are named; the others gave an inactive call (follow-up assays come after a bar, where shown).

Cc1cccc(C2c3[nH]c4ccccc4c3CCN2Cc2ccc(C)s2)n1 (centres undefined)	Ba/F3 V617F tox 27 | BaF3 parental 2 inactive | JAK2V617F conf inactive
Cc1cc(C)nc(/N=C(\N)Nc2ccc(OCc3ccccc3)cc2)n1	Ba/F3 V617F tox 34 | BaF3 parental 2 inactive | JAK2V617F conf 39
Cc1[nH]c2ccccc2c(=O)c1C(=O)/C=C/c1ccccc1	Ba/F3 V617F tox 59 (no result: APP transl inh, MT stabilize HCS) | BaF3 parental 2 inactive | JAK2V617F conf 96
Oc1ccccc1OCCOc1ccccc1OCCOc1ccccc1O	Ba/F3 V617F tox 26 (no result: MT stabilize HCS) | BaF3 parental 2 inactive | JAK2V617F conf 71
CCC(=O)C1CCCN(C(=O)c2ccc3nc(-c4cccc(OC)c4)oc3c2)C1 (centres undefined)	none (no result: bCat nuc transl, APP transl inh, Ba/F3 V617F tox, MT stabilize HCS, BaF3 tox)
CN1CCN(CCCN(Cc2cccs2)C(=S)Nc2ccc(Cl)cc2)CC1	Ba/F3 V617F tox 34 | BaF3 parental 2 28 | JAK2V617F conf 46
Oc1ccccc1OCC(O)c1ccccc1 (centres undefined)	none (no result: bCat nuc transl, APP transl inh, Ba/F3 V617F tox, MT stabilize HCS, BaF3 tox)
O=C(C1=C[C@H](c2ccccc2)C[C@H](OCc2ccc(CO)cc2)O1)N1CCN(Cc2ccccc2)CC1	none
COc1ccc(C(N)=S)cc1	none
O=C(CSc1ccc2ccccc2c1)NCCc1ccc(O)c(O)c1	Ba/F3 V617F tox 52 | BaF3 parental 2 51 | JAK2V617F conf 93
COc1ccc(C(C)(C)NC(=O)C2CCC(=O)N(C3CC3)C2)cc1OC (centres undefined)	none (no result: bCat nuc transl, APP transl inh, Ba/F3 V617F tox, MT stabilize HCS, BaF3 tox)
CCCN(CCC)CCCNC(=O)c1cc2c(=O)[nH]c3ccccc3c2s1	none (no result: bCat nuc transl, APP transl inh, Ba/F3 V617F tox, MT stabilize HCS, BaF3 tox)
CCC(C)N1C(=O)S/C(=C/c2ccc3c(c2)n(C)c(=O)n3C)C1=O (centres undefined)	Ba/F3 V617F tox 67 | BaF3 parental 2 inactive | JAK2V617F conf inactive
CCNc1ccc(C(=O)OCC)cc1NC(=O)c1cccc(S(=O)(=O)N(C)c2ccccc2)c1	none
CC(C)c1cc(NCCOCCO)n2c(nc3ccccc32)c1C#N	none (no result: bCat nuc transl, APP transl inh, Ba/F3 V617F tox, MT stabilize HCS, BaF3 tox)
CCOc1ccc(-c2cc(C(=O)N/N=C(\C)c3cccnc3)c3ccccc3n2)c(OCC)c1	none (no result: bCat nuc transl, APP transl inh, Ba/F3 V617F tox, MT stabilize HCS, BaF3 tox)
COC(=O)CCN(C(=O)C1C2CC3CC(C2)CC1C3)c1ccccn1 (centres undefined)	Ba/F3 V617F tox 49 | BaF3 parental 2 inactive | JAK2V617F conf inactive
CCOC(=O)c1c(C)nc2ccc(C)cn12	none
C#CC[N+](C)(C)CC#Cc1ccc(Cl)cc1	Ba/F3 V617F tox 32 | BaF3 parental 2 28 | JAK2V617F conf 83
COc1ccc(Cl)cc1NC(=O)C(C)N1CCN(c2ccccn2)CC1 (centres undefined)	none (no result: bCat nuc transl, APP transl inh, Ba/F3 V617F tox, MT stabilize HCS, BaF3 tox)
O=C(/C=C1\NC2(CCCC2)Cc2ccccc21)C(=O)N/N=C/c1ccc(O)c(O)c1	Ba/F3 V617F tox 45 | BaF3 parental 2 inactive | JAK2V617F conf 95
CC1=CC(C)C2(CO)COC(c3ccccc3O)C1C2C (centres undefined)	Ba/F3 V617F tox 58 | BaF3 parental 2 inactive | JAK2V617F conf inactive
Oc1ccc(/C=N/Nc2ccnc3cc(Cl)ccc23)c(O)c1O	none (no result: bCat nuc transl, APP transl inh, Ba/F3 V617F tox, MT stabilize HCS, BaF3 tox)
Cc1ccc(NC(=O)CN2C(=O)NC3(CCCC3)C2=O)c(Cl)c1	none (no result: bCat nuc transl, APP transl inh, Ba/F3 V617F tox, MT stabilize HCS, BaF3 tox)
CCN(Cc1ccc(OC)c(F)c1)C(=O)CCl	Ba/F3 V617F tox 39 | BaF3 parental 2 inactive | JAK2V617F conf 96
COc1ccc(-c2cnnc(N/N=C/c3ccc(O)c(O)c3)n2)cc1	Ba/F3 V617F tox 47 | BaF3 parental 2 83 | JAK2V617F conf 100
CCc1cccc(NC(=O)C2CCCN(S(=O)(=O)c3cccnc3)C2)c1 (centres undefined)	none (no result: bCat nuc transl, APP transl inh, Ba/F3 V617F tox, MT stabilize HCS, BaF3 tox)
